Activity calls are given as the source filed them. The calls are words filed in the database; no cut-off is given here.
What was measured:
Type in all cases: functional, cell-based
PC-3M [1] = test: Anti-invasive activity against human PC3M cells at 50 nM
PC-3M [2] = test: Antiproliferative activity against human PC3M cells at 5 to 50 nM by MTT assay
PC-3M [3] = test: Effect on paracellular permeability of human PC3M cells
Outline: (§1)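 PC-3M grown at confluency on Transwell filters in complete medium until TER developed. Tetramethylrhodamine-dextran (4 kDa, 1 mg/mL in HBSS) added to upper chamber, HBSS in lower.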

PC-3M [4] = test: Effect on paracellular permeability of calcitonin-treated human PC3M cells; outline: as §1
PC-3M [5] = test: Effect on baseline transepithelial resistance in human PC3M cells
Outline: (§2)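 PC-3M plated at confluency on Transwell filters (0.4 µm pores) in complete medium with 25 mM Hepes, pH 7.4. Cultured with or without CT (50 nM). TER measured in duplicate wells every 12 h with a voltohmmeter. Values blank-subtracted (filter plus bathing medium) and normalized to filter area.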

PC-3M [6] = test: Effect on calcitonin-stimulated decrease in transepithelial resistance in human PC3M cells; outline: as §2
PC-3M [7] = test: Cytotoxicity against human PC3M cells at 50 nM by MTT assay

Structure (SMILES): C/C1=C\[C@H](OC(=O)NCc2ccccc2)C[C@@](C)(O)/C=C/[C@H](C(C)C)CC/C(C)=C/CC1
- Activity (PC-3M [1]): Active
- Activity (PC-3M [2]): Active

Structure (SMILES): C/C1=C\[C@H](O)C[C@@](C)(O)/C=C/[C@H](C(C)C)CC/C(CO)=C/CC1
- Activity (PC-3M [1]): Active

Structure (SMILES): C/C1=C\CC/C(CO)=C/[C@H](O)C[C@@](C)(O)/C=C/[C@H](C(C)C)CC1
- Activity (PC-3M [1]): Active

Structure (SMILES): CCNC(=O)O[C@H]1/C=C(\C)CC/C=C(\C)CC[C@@H](C(C)C)/C=C/[C@](C)(O)C1
- Activity (PC-3M [1]): Active
- Activity (PC-3M [3]): Active
- Activity (PC-3M [4]): Active
- Activity (PC-3M [2]): Active
- Activity (PC-3M [5]): Active
- Activity (PC-3M [6]): Active

Structure (SMILES): C/C1=C\C[C@@H](O)/C(C)=C/[C@H](O)C[C@@](C)(O)/C=C/[C@H](C(C)C)CC1
- Activity (PC-3M [1]): Active

Structure (SMILES): C/C1=C\[C@H](OC(=O)NCCCl)C[C@@](C)(O)/C=C/[C@H](C(C)C)CC/C(C)=C/CC1
- Activity (PC-3M [1]): Active
- Activity (PC-3M [2]): Active

Structure (SMILES): C/C1=C\[C@H](O)C[C@@](C)(O)/C=C/[C@H](C(C)C)C[C@@H](O)/C(C)=C/CC1
- Activity (PC-3M [1]): Active
- Activity (PC-3M [7]): inactive
